Results taken from ChEMBL document CHEMBL1151968, “Ceramide and cerebrosides from the octocoral Sarcophyton ehrenbergi” (2009).
Active and inactive are the calls of the source. The calls are words filed in the database; no cut-off is given here.

What was measured:
Shigella sonnei = assay: Antibacterial activity against Shigella sonnei ATCC 11060 at […]; format: functional, organism-based
Summary of the method: (§1)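 Agar-overlay disk diffusion. Strains grown in LB broth 24 h at 37 °C; 0.3 mL broth culture in 2.7 mL LB soft agar (0.7%) poured over LB hard agar (1.5%). 8 mm paper disks loaded with 10 μL of 2 μg/μL sample; ampicillin (5 μg/μL) positive control, solvent negative control. Plates incubated 37 °C, 24 h, then inhibition assessed.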

Klebsiella aerogenes = assay: Antibacterial activity against Enterobacter aerogenes ATCC 13048 at […]; format: functional, organism-based; summary of the method: as §1
Serratia marcescens = assay: Antibacterial activity against Serratia marcescens ATCC 25419 at […]; format: functional, organism-based; summary of the method: as §1
[1] = test system: Salmonella enterica subsp. enterica; assay: Antibacterial activity against Salmonella enteritidis ATCC 13076 at […]; format: functional, organism-based; conditions: Salmonella enterica subsp. enterica serovar Enteritidis; summary of the method: as §1
RAW264.7 [2] = assay: Antiinflammatory activity in mouse RAW264.7 cells assessed as reduction of LPS-induced COX2 protein level at 10 uM by immunoblot analysis relative to control; format: functional; set-up: scale not given: the % may be the effect or the level left
Summary of the method: (§2)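 Murine RAW 264.7 macrophages stimulated with E. coli LPS (0.01 μg/mL) for 16 h with or without sample (10 μM). Lysates from cells washed in ice-cold PBS; equal protein run on SDS-PAGE, transferred to PVDF, probed with anti-iNOS or anti-COX-2 (1:1000, 180 min); β-actin blotted. Band intensity expressed relative to LPS-alone group (100%); mean ± SEM, n = 5.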

RAW264.7 [3] = assay: Antiinflammatory activity in mouse RAW264.7 cells assessed as reduction of LPS-induced iNOS protein level at 10 uM by immunoblot analysis relative to control; format: functional; set-up: scale not given: the % may be the effect or the level left; summary of the method: as §2

Structure (SMILES)	Activity (Shigella sonnei)	Activity (Klebsiella aerogenes)	Activity (Serratia marcescens)	Activity [1]	Activity (RAW264.7 [2])	Activity (RAW264.7 [3]) [%]
CCCCCCCCCCCCCCCCCCCC[C@@H](O)C(=O)N[C@@H](CO[C@@H]1O[C@H](CO)[C@@H](O)[C@H](O)[C@H]1O)[C@H](O)/C=C/CC/C=C(\C)CCCCCCCCC	inactive	inactive	inactive	inactive		
CCCCCCCCCCCCCC[C@@H](O)C(=O)N[C@@H](CO[C@@H]1O[C@H](CO)[C@@H](O)[C@H](O)[C@H]1O)[C@H](O)/C=C/CC/C=C(\C)CCCCCCCCC	inactive	inactive	inactive	inactive	64.3%	20.3
O=C(/C=C/c1ccc(O)c(O)c1)OCCc1ccccc1 [CAFFEIC ACID PHENETHYL ESTER]					70.2%	1.5
CCCCCCCCCCCCC/C=C/[C@@H](O)[C@H](CO)NC(C)=O	inactive	inactive	inactive	inactive	77.2%	46.9
CCCCCCCCCCCCCCCCCCC[C@@H](O)C(=O)N[C@@H](CO[C@@H]1O[C@H](CO)[C@@H](O)[C@H](O)[C@H]1O)[C@H](O)/C=C/CC/C=C(\C)CCCCCCCCC [SARCOEHRENOSIDE B]	inactive	inactive	inactive	inactive	inactive	46.5
CCCCCCCCCCCCCCCCCC[C@@H](O)C(=O)N[C@@H](CO[C@@H]1O[C@H](CO)[C@@H](O)[C@H](O)[C@H]1O)[C@H](O)/C=C/CC/C=C(\C)CCCCCCCCC	inactive	inactive	inactive	inactive	inactive	25.8
CCCCCCC/C=C/C(C)=C/CC/C=C/[C@@H](O)[C@H](CO[C@H]1O[C@H](CO)[C@@H](O)[C@H](O)[C@H]1O)NC(=O)[C@H](O)/C=C/CCCCCCCCCCCCCC [SARCOEHRENOSIDE A]	inactive	inactive	inactive	inactive	inactive	47.3
